# Data: ChEMBL document CHEMBL5303300, “EUbOPEN Chemogenomics Library - Multiplex” (2023)
# Values joined by “and” are separate entries in the source; they are usually repeats but may differ in a detail not shown here. Identical values can stand only once.
# How the values were obtained:
# Assay type in all cases: toxicity, cell-based
# Fibroblast = assay: Multiplex assay against human fibroblast; conditions: number of replicates 2
# Method in brief: (§1)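 Live cells were stained at seeding with Hoechst33342, BioTracker Green Microtubule Cytoskeleton Dye, MitoTracker Red and Annexin V Alexa Fluor 680, then imaged on a CQ1 microscope at 37°C and 5% CO2 after compound addition. CellPathfinder machine-learning gating split cells into Hoechst high-intensity objects or normal cells. Normal cells were split into healthy, pyknosed or fragmented nuclei, and pyknosed cells into mitotic or apoptotic. Tubulin, mitochondrial-mass and membrane-permeability phenotypes are per cents of healthy-nucleus cells.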
# HEK-293T = assay: Multiplex assay against HEK293T; conditions: human, number of replicates 2; method in brief: as §1
# U2OS = assay: Multiplex assay against U2OS; conditions: human, number of replicates 2; method in brief: as §1
# [1] = 12 h, 1 µM, compound concentration 1 uM
# [2] = 12 h, 10 µM, compound concentration 10 uM
# [3] = 24 h, 1 µM, compound concentration 1 uM
# [4] = 24 h, 10 µM, compound concentration 10 uM
# [5] = 48 h, 1 µM, compound concentration 1 uM
# [6] = 48 h, 10 µM, compound concentration 10 uM
smiles,measurement,setting,value
CN(C)C/C=C/C(=O)Nc1cccc(S(=O)(=O)N2CCC(NC(=O)c3n[nH]cc3NC(=O)c3c(Cl)cc(Cl)cc3Cl)CC2)c1,Population Apoptotic (%),Fibroblast; [1],51% and 32%
same,Population Fragmented Nuclei (%),Fibroblast; [1],12% and 7%
same,Population Healthy Nuclei (%),Fibroblast; [1],59% and 65%
same,Population Hoechst High Intensity Objects (%),Fibroblast; [1],0% and 1%
same,Population Membrane Permeable-Phenotype (%),Fibroblast; [1],11% and 14%
same,Population Mitochondria Different-Phenotype (%),Fibroblast; [1],1% and 5%
same,Population Mitotic Cells (%),Fibroblast; [1],48% and 67%
same,Population Normal (%),Fibroblast; [1],100% and 98%
same,Population Pyknosed Nuclei (%),Fibroblast; [1],28% and 26%
same,Population Tubulin-Different-Phenotype (%),Fibroblast; [1],45% and 40%
same,Total Cell Count,Fibroblast; [1],158 and 185
same,Population Apoptotic (%),Fibroblast; [2],47% and 44%
same,Population Fragmented Nuclei (%),Fibroblast; [2],28% and 26%
same,Population Healthy Nuclei (%),Fibroblast; [2],36% and 40%
same,Population Hoechst High Intensity Objects (%),Fibroblast; [2],0%
same,Population Membrane Permeable-Phenotype (%),Fibroblast; [2],18% and 10%
same,Population Mitochondria Different-Phenotype (%),Fibroblast; [2],4% and 5%
same,Population Mitotic Cells (%),Fibroblast; [2],52% and 55%
same,Population Normal (%),Fibroblast; [2],100%
same,Population Pyknosed Nuclei (%),Fibroblast; [2],34% and 32%
same,Population Tubulin-Different-Phenotype (%),Fibroblast; [2],82% and 72%
same,Total Cell Count,Fibroblast; [2],243 and 248
same,Population Apoptotic (%),Fibroblast; [3],74% and 57%
same,Population Fragmented Nuclei (%),Fibroblast; [3],12% and 11%
same,Population Healthy Nuclei (%),Fibroblast; [3],62% and 63%
same,Population Hoechst High Intensity Objects (%),Fibroblast; [3],0%
same,Population Membrane Permeable-Phenotype (%),Fibroblast; [3],12% and 17%
same,Population Mitochondria Different-Phenotype (%),Fibroblast; [3],6% and 3%
same,Population Mitotic Cells (%),Fibroblast; [3],25% and 42%
same,Population Normal (%),Fibroblast; [3],100%
same,Population Pyknosed Nuclei (%),Fibroblast; [3],25%
same,Population Tubulin-Different-Phenotype (%),Fibroblast; [3],52% and 41%
same,Total Cell Count,Fibroblast; [3],140 and 177
same,Population Apoptotic (%),Fibroblast; [4],73% and 77%
same,Population Fragmented Nuclei (%),Fibroblast; [4],19% and 21%
same,Population Healthy Nuclei (%),Fibroblast; [4],15% and 20%
same,Population Hoechst High Intensity Objects (%),Fibroblast; [4],0%
same,Population Membrane Permeable-Phenotype (%),Fibroblast; [4],25% and 12%
same,Population Mitochondria Different-Phenotype (%),Fibroblast; [4],25% and 21%
same,Population Mitotic Cells (%),Fibroblast; [4],26% and 22%
same,Population Normal (%),Fibroblast; [4],99% and 100%
same,Population Pyknosed Nuclei (%),Fibroblast; [4],65% and 57%
same,Population Tubulin-Different-Phenotype (%),Fibroblast; [4],80% and 74%
same,Total Cell Count,Fibroblast; [4],227 and 226
same,Population Apoptotic (%),Fibroblast; [5],70% and 64%
same,Population Fragmented Nuclei (%),Fibroblast; [5],14% and 12%
same,Population Healthy Nuclei (%),Fibroblast; [5],44% and 50%
same,Population Hoechst High Intensity Objects (%),Fibroblast; [5],0%
same,Population Membrane Permeable-Phenotype (%),Fibroblast; [5],18%
same,Population Mitotic Cells (%),Fibroblast; [5],29% and 35%
same,Population Normal (%),Fibroblast; [5],100%
same,Population Pyknosed Nuclei (%),Fibroblast; [5],40% and 37%
same,Population Tubulin-Different-Phenotype (%),Fibroblast; [5],39% and 51%
same,Total Cell Count,Fibroblast; [5],166 and 150
same,Population Apoptotic (%),Fibroblast; [6],91% and 94%
same,Population Fragmented Nuclei (%),Fibroblast; [6],16% and 12%
same,Population Healthy Nuclei (%),Fibroblast; [6],5% and 6%
same,Population Hoechst High Intensity Objects (%),Fibroblast; [6],1% and 0%
same,Population Membrane Permeable-Phenotype (%),Fibroblast; [6],80% and 66%
same,Population Mitochondria Different-Phenotype (%),Fibroblast; [6],10% and 0%
same,Population Mitotic Cells (%),Fibroblast; [6],8% and 5%
same,Population Normal (%),Fibroblast; [6],98% and 99%
same,Population Pyknosed Nuclei (%),Fibroblast; [6],77% and 80%
same,Population Tubulin-Different-Phenotype (%),Fibroblast; [6],70% and 66%
same,Total Cell Count,Fibroblast; [6],191 and 189
same,Population Apoptotic (%),HEK-293T; [1],38% and 72%
same,Population Fragmented Nuclei (%),HEK-293T; [1],3% and 4%
same,Population Healthy Nuclei (%),HEK-293T; [1],89% and 87%
same,Population Hoechst High Intensity Objects (%),HEK-293T; [1],10%
same,Population Membrane Permeable-Phenotype (%),HEK-293T; [1],2% and 1%
same,Population Mitochondria Different-Phenotype (%),HEK-293T; [1],49% and 45%
same,Population Mitotic Cells (%),HEK-293T; [1],61% and 28%
same,Population Normal (%),HEK-293T; [1],89%
same,Population Pyknosed Nuclei (%),HEK-293T; [1],6% and 7%
same,Population Tubulin-Different-Phenotype (%),HEK-293T; [1],86% and 90%
same,Total Cell Count,HEK-293T; [1],376 and 356
same,Population Apoptotic (%),HEK-293T; [2],87% and 90%
same,Population Fragmented Nuclei (%),HEK-293T; [2],2% and 4%
same,Population Healthy Nuclei (%),HEK-293T; [2],84% and 79%
same,Population Hoechst High Intensity Objects (%),HEK-293T; [2],16% and 14%
same,Population Membrane Permeable-Phenotype (%),HEK-293T; [2],5% and 1%
same,Population Mitochondria Different-Phenotype (%),HEK-293T; [2],87% and 88%
same,Population Mitotic Cells (%),HEK-293T; [2],12% and 9%
same,Population Normal (%),HEK-293T; [2],83% and 85%
same,Population Pyknosed Nuclei (%),HEK-293T; [2],13% and 16%
same,Population Tubulin-Different-Phenotype (%),HEK-293T; [2],96% and 97%
same,Total Cell Count,HEK-293T; [2],417 and 374
same,Population Apoptotic (%),HEK-293T; [3],80%
same,Population Fragmented Nuclei (%),HEK-293T; [3],2% and 3%
same,Population Healthy Nuclei (%),HEK-293T; [3],90% and 85%
same,Population Hoechst High Intensity Objects (%),HEK-293T; [3],13% and 11%
same,Population Membrane Permeable-Phenotype (%),HEK-293T; [3],1% and 0%
same,Population Mitochondria Different-Phenotype (%),HEK-293T; [3],70% and 63%
same,Population Mitotic Cells (%),HEK-293T; [3],19% and 20%
same,Population Normal (%),HEK-293T; [3],86% and 88%
same,Population Pyknosed Nuclei (%),HEK-293T; [3],7% and 10%
same,Population Tubulin-Different-Phenotype (%),HEK-293T; [3],87% and 89%
same,Total Cell Count,HEK-293T; [3],336 and 325
same,Population Apoptotic (%),HEK-293T; [4],94% and 91%
same,Population Fragmented Nuclei (%),HEK-293T; [4],2% and 4%
same,Population Healthy Nuclei (%),HEK-293T; [4],64% and 53%
same,Population Hoechst High Intensity Objects (%),HEK-293T; [4],19% and 22%
same,Population Membrane Permeable-Phenotype (%),HEK-293T; [4],3% and 4%
same,Population Mitochondria Different-Phenotype (%),HEK-293T; [4],93% and 90%
same,Population Mitotic Cells (%),HEK-293T; [4],6% and 8%
same,Population Normal (%),HEK-293T; [4],80% and 77%
same,Population Pyknosed Nuclei (%),HEK-293T; [4],32% and 42%
same,Population Tubulin-Different-Phenotype (%),HEK-293T; [4],71% and 67%
same,Total Cell Count,HEK-293T; [4],381 and 319
same,Population Apoptotic (%),HEK-293T; [5],92% and 73%
same,Population Fragmented Nuclei (%),HEK-293T; [5],3% and 2%
same,Population Healthy Nuclei (%),HEK-293T; [5],86% and 82%
same,Population Hoechst High Intensity Objects (%),HEK-293T; [5],20% and 12%
same,Population Membrane Permeable-Phenotype (%),HEK-293T; [5],1%
same,Population Mitochondria Different-Phenotype (%),HEK-293T; [5],75% and 81%
same,Population Normal (%),HEK-293T; [5],79% and 87%
same,Population Pyknosed Nuclei (%),HEK-293T; [5],10% and 15%
same,Population Tubulin-Different-Phenotype (%),HEK-293T; [5],85% and 91%
same,Total Cell Count,HEK-293T; [5],328 and 309
same,Population Apoptotic (%),HEK-293T; [6],78% and 71%
same,Population Fragmented Nuclei (%),HEK-293T; [6],6%
same,Population Healthy Nuclei (%),HEK-293T; [6],30% and 25%
same,Population Hoechst High Intensity Objects (%),HEK-293T; [6],14%
same,Population Membrane Permeable-Phenotype (%),HEK-293T; [6],3% and 7%
same,Population Mitochondria Different-Phenotype (%),HEK-293T; [6],90% and 76%
same,Population Mitotic Cells (%),HEK-293T; [6],21% and 28%
same,Population Normal (%),HEK-293T; [6],85%
same,Population Pyknosed Nuclei (%),HEK-293T; [6],62% and 68%
same,Population Tubulin-Different-Phenotype (%),HEK-293T; [6],65% and 78%
same,Total Cell Count,HEK-293T; [6],442 and 399
same,Population Apoptotic (%),U2OS; [1],78% and 85%
same,Population Fragmented Nuclei (%),U2OS; [1],15% and 10%
same,Population Healthy Nuclei (%),U2OS; [1],50% and 56%
same,Population Hoechst High Intensity Objects (%),U2OS; [1],0%
same,Population Membrane Permeable-Phenotype (%),U2OS; [1],15% and 7%
same,Population Mitotic Cells (%),U2OS; [1],21% and 14%
same,Population Normal (%),U2OS; [1],100% and 99%
same,Population Pyknosed Nuclei (%),U2OS; [1],35% and 33%
same,Population Tubulin-Different-Phenotype (%),U2OS; [1],65% and 50%
same,Population Apoptotic (%),U2OS; [2],80% and 82%
same,Population Fragmented Nuclei (%),U2OS; [2],8% and 13%
same,Population Healthy Nuclei (%),U2OS; [2],15% and 11%
same,Population Hoechst High Intensity Objects (%),U2OS; [2],0%
same,Population Membrane Permeable-Phenotype (%),U2OS; [2],80% and 83%
same,Population Mitochondria Different-Phenotype (%),U2OS; [2],45% and 66%
same,Population Mitotic Cells (%),U2OS; [2],19% and 17%
same,Population Normal (%),U2OS; [2],99% and 100%
same,Population Pyknosed Nuclei (%),U2OS; [2],76% and 75%
same,Population Tubulin-Different-Phenotype (%),U2OS; [2],100% and 83%
same,Population Apoptotic (%),U2OS; [3],65% and 93%
same,Population Fragmented Nuclei (%),U2OS; [3],25% and 9%
same,Population Healthy Nuclei (%),U2OS; [3],29% and 40%
same,Population Hoechst High Intensity Objects (%),U2OS; [3],0%
same,Population Membrane Permeable-Phenotype (%),U2OS; [3],6% and 13%
same,Population Mitochondria Different-Phenotype (%),U2OS; [3],13% and 20%
same,Population Normal (%),U2OS; [3],100%
same,Population Pyknosed Nuclei (%),U2OS; [3],45% and 50%
same,Population Tubulin-Different-Phenotype (%),U2OS; [3],86% and 59%
same,Population Apoptotic (%),U2OS; [4],97%
same,Population Fragmented Nuclei (%),U2OS; [4],11% and 9%
same,Population Healthy Nuclei (%),U2OS; [4],4% and 3%
same,Population Hoechst High Intensity Objects (%),U2OS; [4],0% and 2%
same,Population Membrane Permeable-Phenotype (%),U2OS; [4],100% and 83%
same,Population Mitochondria Different-Phenotype (%),U2OS; [4],100% and 83%
same,Population Mitotic Cells (%),U2OS; [4],2%
same,Population Normal (%),U2OS; [4],100% and 97%
same,Population Pyknosed Nuclei (%),U2OS; [4],84% and 87%
same,Population Tubulin-Different-Phenotype (%),U2OS; [4],100%
same,Population Apoptotic (%),U2OS; [5],76% and 97%
same,Population Healthy Nuclei (%),U2OS; [5],9% and 17%
same,Population Hoechst High Intensity Objects (%),U2OS; [5],4% and 5%
same,Population Normal (%),U2OS; [5],95% and 94%
same,Population Pyknosed Nuclei (%),U2OS; [5],60% and 74%
same,Population Tubulin-Different-Phenotype (%),U2OS; [5],100% and 82%
same,Population Apoptotic (%),U2OS; [6],93%
same,Population Fragmented Nuclei (%),U2OS; [6],0% and 6%
same,Population Healthy Nuclei (%),U2OS; [6],23% and 10%
same,Population Hoechst High Intensity Objects (%),U2OS; [6],0% and 1%
same,Population Membrane Permeable-Phenotype (%),U2OS; [6],90% and 94%
same,Population Mitochondria Different-Phenotype (%),U2OS; [6],90% and 72%
same,Population Mitotic Cells (%),U2OS; [6],6%
same,Population Normal (%),U2OS; [6],100% and 98%
same,Population Pyknosed Nuclei (%),U2OS; [6],76% and 83%
same,Population Tubulin-Different-Phenotype (%),U2OS; [6],100% and 88%
